The target of test [1] is T1, GABA-A receptor; alpha-1/beta-3/gamma-2 (Homo sapiens) (UniProt P14867+P18507+P28472). Put plainly: Percent change in electrophysiological response in Xenopus oocytes expressing Alpha1-beta3-gamma2 GABA-A receptor. The test is classed as functional, cell-based. As to conditions: Oocyte. Put shortly:
(§1)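 Two-electrode voltage clamp on Xenopus oocytes injected with human GABA-A subunit cDNAs, 24-72 h expression, perfused with modified Barth's medium at pH 7.5, clamped between -40 and -70 mV. The GABA EC20 was titrated against a 3 mM GABA maximum. […] Result is % change of control current, mean ± SE of ≥4 oocytes.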

Test [2] concerns the target T1, GABA-A receptor; alpha-1/beta-3/gamma-2 (Homo sapiens). The experiment in a line: Percent maximum change in electrophysiological response in Xenopus oocytes expressing alpha-1-beta-3-gamma-2 GABA-A receptor. The test is classed as functional, cell-based. As to conditions: Oocyte. In outline:
as §1

For test [3], the target named is GABA-A receptor; alpha-2/beta-3/gamma-2 (Homo sapiens) (UniProt P18507+P28472+P47869). The experiment in a line: Percent maximum change in electrophysiological response in Xenopus oocytes expressing alpha-2-beta-3-gamma-2 GABA-A receptor. The test is classed as functional, cell-based. As to conditions: Oocyte. In outline: as §1
The target in test [4] is GABA-A receptor; alpha-5/beta-3/gamma-2 (Homo sapiens) (UniProt P18507+P28472+P31644). The experiment in a line: Percent maximum change in electrophysiological response in Xenopus oocytes expressing alpha-5-beta-3-gamma-2 GABA-A receptor. As to conditions: Oocyte. It is filed as functional, cell-based. In outline:
as §1

Test [5] concerns the target GABA A receptor alpha-4/beta-3/gamma-2 (Homo sapiens, UniProt P18507+P28472+P48169). Put plainly: Inhibition of [3H]-Ro-15-1788 binding to human alpha-4-beta-3-gamma-2 GABA-A receptor expressed in L(tk-) cells. It is filed as cell-based.
The test system of the next test is Rattus norvegicus. Put plainly: Tested for cognitive performance in rats in delayed matching-to-place version of water maze test at 1 mg/kg p.o.; Significant enhancement in performance. The test is classed as functional, organism-based. Further details: dose 1 mg/kg.

One compound from ChEMBL document CHEMBL1148356, “Synthesis and biological evaluation of 3-heterocyclyl-7,8,9,10-tetrahydro-(7,10-ethano)-1,2,4-triazolo[3,4-a]phthalazines and analogues as subtype-selective inverse agonists for the GABA(A)alpha5 benzodiazepine binding site” (J Med Chem, 2004) can be followed below.

The source made the active and inactive calls. The rule behind the calls is not given here.

Sequence of GABA A receptor alpha-4/beta-3/gamma-2 (P18507 whole entry): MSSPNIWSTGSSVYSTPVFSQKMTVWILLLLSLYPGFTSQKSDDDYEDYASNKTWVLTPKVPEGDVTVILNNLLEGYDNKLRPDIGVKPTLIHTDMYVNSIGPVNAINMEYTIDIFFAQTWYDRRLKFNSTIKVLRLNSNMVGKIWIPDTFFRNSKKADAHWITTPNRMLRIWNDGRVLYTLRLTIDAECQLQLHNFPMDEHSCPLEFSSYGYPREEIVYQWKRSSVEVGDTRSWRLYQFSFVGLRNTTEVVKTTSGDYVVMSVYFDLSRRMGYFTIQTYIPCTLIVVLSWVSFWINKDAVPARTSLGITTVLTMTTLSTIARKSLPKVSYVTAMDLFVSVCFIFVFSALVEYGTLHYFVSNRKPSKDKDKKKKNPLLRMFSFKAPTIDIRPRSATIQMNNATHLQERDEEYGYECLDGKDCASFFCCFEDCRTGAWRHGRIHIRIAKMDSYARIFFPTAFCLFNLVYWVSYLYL
Sequence of GABA A receptor alpha-4/beta-3/gamma-2 (P28472 whole entry): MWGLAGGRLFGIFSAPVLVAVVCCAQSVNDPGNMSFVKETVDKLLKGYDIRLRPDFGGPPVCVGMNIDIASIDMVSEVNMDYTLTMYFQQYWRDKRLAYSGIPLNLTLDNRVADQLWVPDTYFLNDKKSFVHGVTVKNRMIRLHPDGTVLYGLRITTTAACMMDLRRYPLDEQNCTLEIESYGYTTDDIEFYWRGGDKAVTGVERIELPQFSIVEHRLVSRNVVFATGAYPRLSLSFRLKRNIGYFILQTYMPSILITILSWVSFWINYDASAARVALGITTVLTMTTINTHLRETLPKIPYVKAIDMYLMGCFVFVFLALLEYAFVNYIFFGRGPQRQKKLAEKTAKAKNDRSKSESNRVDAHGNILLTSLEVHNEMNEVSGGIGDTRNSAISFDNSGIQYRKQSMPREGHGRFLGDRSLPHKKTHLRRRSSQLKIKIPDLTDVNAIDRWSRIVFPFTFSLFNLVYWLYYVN
Sequence of GABA A receptor alpha-4/beta-3/gamma-2 (P48169 whole entry): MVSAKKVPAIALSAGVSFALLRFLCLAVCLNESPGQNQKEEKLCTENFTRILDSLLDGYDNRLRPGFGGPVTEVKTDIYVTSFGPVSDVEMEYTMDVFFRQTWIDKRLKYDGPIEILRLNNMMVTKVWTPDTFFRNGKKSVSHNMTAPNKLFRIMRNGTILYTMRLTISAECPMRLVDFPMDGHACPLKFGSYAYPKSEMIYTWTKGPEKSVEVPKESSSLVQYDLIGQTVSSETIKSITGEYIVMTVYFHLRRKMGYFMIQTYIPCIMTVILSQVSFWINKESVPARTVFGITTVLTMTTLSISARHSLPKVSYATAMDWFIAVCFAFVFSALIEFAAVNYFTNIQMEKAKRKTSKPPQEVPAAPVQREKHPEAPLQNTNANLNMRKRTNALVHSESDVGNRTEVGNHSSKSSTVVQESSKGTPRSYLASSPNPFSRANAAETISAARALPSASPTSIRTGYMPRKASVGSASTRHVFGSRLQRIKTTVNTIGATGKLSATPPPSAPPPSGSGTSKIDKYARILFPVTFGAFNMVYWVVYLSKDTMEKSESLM

As a reminder, the Ki is the dissociation constant of the complex between target and ligand, obtained from inhibition or displacement. A high value points to lower affinity. `Cc1cc(-c2nnc3c4ccccc4c(OCc4ccccn4)nn23)no1`: the Efficacy was -2% in test [1], -14% in test [2], -7% in test [3] and -45% in test [4]. Further, the Ki in test [5] was 244 nM. For the same compound, in the test with Rattus norvegicus, the result was Active.
